Data from ChEMBL document CHEMBL1138434 (J Nat Prod, 2003).
Converted amounts (≈) assume the structure as drawn. The source made the active and inactive calls. The calls are words filed in the database; no cut-off is given here.

Assays:
Saccharomyces cerevisiae [1] = test: Potentiation of fluconazole-induced antifungal activity against Saccharomyces cerevisiae DSY 416 expressing Candida albicans MDR1 assessed as fractional inhibitory concentration at 0.1 uM after 40 to 48 hrs by checkerboard assay; assay type: functional
How it was run: (§1)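 Checkerboard in 96-well format: FLU serially diluted along one axis and partner agent along the other, covering all combinations. S. cerevisiae pump strains or null strain at 1.0 × 10^4 CFU/mL in YPD, 30 °C for 40-48 h, growth read at 630 nm. FIC uses IC50 endpoint; FLU at 0.5 µM (null pump), 50 µM (CDR1, MDR1), 1.56 µM (CDR2), 3.13 µM (FLU1).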

Saccharomyces cerevisiae [2] = test: Potentiation of fluconazole-induced antifungal activity against Saccharomyces cerevisiae DSY 417 expressing Candida albicans CDR2 assessed as fractional inhibitory concentration at 0.1 uM after 40 to 48 hrs by checkerboard assay; assay type: functional; how it was run: as §1
Saccharomyces cerevisiae [3] = test: Potentiation of fluconazole-induced antifungal activity against Saccharomyces cerevisiae DSY 426 expressing Candida albicans FLU1 assessed as fractional inhibitory concentration at 0.1 uM after 40 to 48 hrs by checkerboard assay; assay type: functional; how it was run: as §1
Saccharomyces cerevisiae [4] = test: Antifungal activity against Saccharomyces cerevisiae DSY 417 expressing Candida albicans CDR2 after 40 to 48 hrs by serial dilution method; assay type: functional, organism-based
How it was run: (§2)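 S. cerevisiae strains (null pump DSY 390, or carrying C. albicans CDR1, MDR1, CDR2, FLU1 pumps) were grown from −80 °C glycerol stocks on YNB-URA/TRYP selection agar at 30 °C. The modified NCCLS broth microdilution used compound serially diluted in 0.9% saline from DMSO, with YPD inoculum at 1.0 × 10^4 CFU/mL final. Plates were read at OD630 before and after 40-48 h at 30 °C. IC50 = 50% growth inhibition; MIC = no detectable growth.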

Saccharomyces cerevisiae [5] = test: Antifungal activity against Saccharomyces cerevisiae DSY 415 expressing Candida albicans CDR1 after 40 to 48 hrs by serial dilution method; assay type: functional, organism-based
How it was run: (§3)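 S. cerevisiae strains carrying C. albicans efflux pumps, grown 1-2 days from frozen stocks on YNB-URA/TRYP selection agar at 30 °C. Modified NCCLS broth microdilution: serial dilutions in 0.9% saline (compounds dissolved in DMSO), inoculum 1.0 × 10^4 CFU/mL in YPD. Incubated 30 °C for 40-48 h and read at 630 nm before and after. IC50 = 50% growth inhibition; MIC = lowest concentration with no detectable growth.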

Saccharomyces cerevisiae [6] = test: Potentiation of fluconazole-induced antifungal activity against Saccharomyces cerevisiae DSY 415 expressing Candida albicans CDR1 assessed as fractional inhibitory concentration at 0.1 uM after 40 to 48 hrs by checkerboard assay; assay type: functional; how it was run: as §1
Saccharomyces cerevisiae [7] = test: Antifungal activity against Saccharomyces cerevisiae DSY 426 expressing Candida albicans FLU1 after 40 to 48 hrs by serial dilution method; assay type: functional, organism-based; how it was run: as §3
Saccharomyces cerevisiae [8] = test: Antifungal activity against Saccharomyces cerevisiae DSY 416 expressing Candida albicans MDR1 after 40 to 48 hrs by serial dilution method; assay type: functional, organism-based; details: for MIC: DSY 416; for IC50: DSY 416, MDR1; how it was run: as §2
Saccharomyces cerevisiae [9] = test: Potentiation of fluconazole-induced antifungal activity against Saccharomyces cerevisiae DSY 390 assessed as fractional inhibitory concentration at 0.1 uM after 40 to 48 hrs by checkerboard assay; assay type: functional; how it was run: as §1
Saccharomyces cerevisiae [10] = test: Antifungal activity against Saccharomyces cerevisiae DSY 390 after 40 to 48 hrs by serial dilution method; assay type: functional, organism-based; how it was run: as §2
Saccharomyces cerevisiae [11] = test: Antifungal activity against Saccharomyces cerevisiae DSY 415 expressing Candida albicans CDR1 after 40 to 48 hrs by serial dilution method in absence of fluconazole; assay type: functional, organism-based; how it was run: as §3
Saccharomyces cerevisiae [12] = test: Antifungal activity against Saccharomyces cerevisiae DSY 416 expressing Candida albicans MDR1 after 40 to 48 hrs by serial dilution method in absence of fluconazole; assay type: functional, organism-based; details: DSY 416, MDR1; how it was run: as §3
Saccharomyces cerevisiae [13] = test: Potentiation of fluconazole-induced antifungal activity against Saccharomyces cerevisiae DSY 426 expressing Candida albicans FLU1 assessed as fractional inhibitory concentration at 3.8 uM after 40 to 48 hrs by checkerboard assay; assay type: functional; how it was run: as §1
Saccharomyces cerevisiae [14] = test: Potentiation of fluconazole-induced antifungal activity against Saccharomyces cerevisiae DSY 417 expressing Candida albicans CDR2 assessed as fractional inhibitory concentration at 3.8 uM after 40 to 48 hrs by checkerboard assay; assay type: functional; how it was run: as §1
Saccharomyces cerevisiae [15] = test: Antifungal activity against Saccharomyces cerevisiae DSY 415 expressing Candida albicans CDR1 after 40 to 48 hrs by serial dilution method in presence of 33 uM fluconazole; assay type: functional, organism-based; how it was run: as §3
Saccharomyces cerevisiae [16] = test: Antifungal activity against Saccharomyces cerevisiae DSY 416 expressing Candida albicans MDR1 after 40 to 48 hrs by serial dilution method in presence of 33 uM fluconazole; assay type: functional, organism-based; details: DSY 416, MDR1; how it was run: as §3
Saccharomyces cerevisiae [17] = test: Potentiation of fluconazole-induced antifungal activity against Saccharomyces cerevisiae DSY 390 assessed as fractional inhibitory concentration at 3.8 uM after 40 to 48 hrs by checkerboard assay; assay type: functional; how it was run: as §1
Saccharomyces cerevisiae [18] = test: Potentiation of fluconazole-induced antifungal activity against Saccharomyces cerevisiae DSY 415 expressing Candida albicans CDR1 assessed as fractional inhibitory concentration at 3.8 uM after 40 to 48 hrs by checkerboard assay; assay type: functional; how it was run: as §1
Saccharomyces cerevisiae [19] = test: Potentiation of fluconazole-induced antifungal activity against Saccharomyces cerevisiae DSY 416 expressing Candida albicans MDR1 assessed as fractional inhibitory concentration at 3.8 uM after 40 to 48 hrs by checkerboard assay; assay type: functional; how it was run: as §1
T47D = test: Cytotoxicity against human T47D cells at 10 uM after 48 hrs by neutral red staining; assay type: cell-based
How it was run: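 T47D cells in DMEM/F12 with 10% FBS and penicillin/streptomycin, plated at 30 000 cells/well. After 24 h, compound added at final 0.03-10 µM and incubated 24 and 48 h at 37 °C. Then Neutral Red 0.15 mg/mL for 2 h, lysis in 0.04 N HCl/2-propanol, A540 minus A630. Viability given as percent of control.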

[20] = target: T1, Multidrug resistance protein 1 (Candida albicans (strain SC5314 / ATCC MYA-2876) (Yeast)) (UniProt Q5ABU7); test: Inhibition of Candida albicans MDR1-mediated fluconazole resistance in Saccharomyces cerevisiae DSY 416 up to 90 uM
T1 sequence (whole entry): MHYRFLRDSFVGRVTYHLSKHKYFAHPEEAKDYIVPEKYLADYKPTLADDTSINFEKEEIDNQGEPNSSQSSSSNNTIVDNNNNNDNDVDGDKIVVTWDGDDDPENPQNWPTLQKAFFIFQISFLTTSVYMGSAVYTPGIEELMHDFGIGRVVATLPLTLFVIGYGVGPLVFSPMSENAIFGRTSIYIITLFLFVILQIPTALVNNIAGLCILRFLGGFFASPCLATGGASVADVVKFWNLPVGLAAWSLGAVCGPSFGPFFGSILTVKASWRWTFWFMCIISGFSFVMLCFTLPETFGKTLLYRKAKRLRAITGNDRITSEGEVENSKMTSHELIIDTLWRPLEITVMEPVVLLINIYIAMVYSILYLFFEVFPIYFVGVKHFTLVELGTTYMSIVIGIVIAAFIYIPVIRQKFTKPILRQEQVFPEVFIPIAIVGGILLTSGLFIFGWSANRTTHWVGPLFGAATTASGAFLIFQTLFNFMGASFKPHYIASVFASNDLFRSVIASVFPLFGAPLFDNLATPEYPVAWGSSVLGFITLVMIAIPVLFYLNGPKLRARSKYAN

Saccharomyces cerevisiae [21] = test: Potentiation of fluconazole-induced antifungal activity against Saccharomyces cerevisiae DSY 415 expressing Candida albicans CDR1 assessed as fractional inhibitory concentration at 3.1 uM after 40 to 48 hrs by checkerboard assay; assay type: functional
How it was run: (§4)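 This was a checkerboard in a modified NCCLS microdilution: fluconazole and second agent were each serially diluted in saline and combined in all concentration pairs. Pump-expressing or null S. cerevisiae inoculum was 1.0 × 10^4 CFU/mL in YPD, with OD630 read before and after 40-48 h at 30 °C. FIC used IC50 as endpoint. FLU levels for FIC were 0.5 µM (null), 50 µM (CDR1, MDR1), 1.56 µM (CDR2) and 3.13 µM (FLU1).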

Saccharomyces cerevisiae [22] = test: Potentiation of fluconazole-induced antifungal activity against Saccharomyces cerevisiae DSY 426 expressing Candida albicans FLU1 assessed as fractional inhibitory concentration at 3.1 uM after 40 to 48 hrs by checkerboard assay; assay type: functional; how it was run: as §4
Saccharomyces cerevisiae [23] = test: Potentiation of fluconazole-induced antifungal activity against Saccharomyces cerevisiae DSY 416 expressing Candida albicans MDR1 assessed as fractional inhibitory concentration at 3.1 uM after 40 to 48 hrs by checkerboard assay; assay type: functional; how it was run: as §4
Saccharomyces cerevisiae [24] = test: Potentiation of fluconazole-induced antifungal activity against Saccharomyces cerevisiae DSY 417 expressing Candida albicans CDR2 assessed as fractional inhibitory concentration at 3.1 uM after 40 to 48 hrs by checkerboard assay; assay type: functional; how it was run: as §4
Saccharomyces cerevisiae [25] = test: Potentiation of fluconazole-induced antifungal activity against Saccharomyces cerevisiae DSY 390 assessed as fractional inhibitory concentration at 3.1 uM after 40 to 48 hrs by checkerboard assay; assay type: functional; how it was run: as §4

| Compound | IC50 (Saccharomyces cerevisiae [4]) [µM] | MIC (Saccharomyces cerevisiae [4]) [µM] | IC50 (Saccharomyces cerevisiae [5]) [µM] | MIC (Saccharomyces cerevisiae [5]) [µM] | IC50 (Saccharomyces cerevisiae [7]) [µM] | MIC (Saccharomyces cerevisiae [7]) [µM] | MIC (Saccharomyces cerevisiae [8]) [µM] | IC50 (Saccharomyces cerevisiae [8]) [nM] | IC50 (Saccharomyces cerevisiae [10]) [nM] | MIC (Saccharomyces cerevisiae [10]) [µM] | further results |
| --- | --- | --- | --- | --- | --- | --- | --- | --- | --- | --- | --- |
| C[C@@H]1[C@H](O)[C@@H](C)/C=C/C=C/C=C/C=C/C=C/C=C/C=C/[C@H](O[C@@H]2O[C@H](C)[C@@H](O)[C@H](N)[C@@H]2O)C[C@@H]2O[C@](O)(C[C@@H](O)C[C@@H](O)[C@H](O)CC[C@@H](O)C[C@@H](O)CC(=O)O[C@H]1C)C[C@H](O)[C@H]2C(=O)O [AMPHOTERICIN B] | 0.55 | 0.75 (≈ 0.693 µg/mL) | 0.55 | 0.75 (≈ 0.693 µg/mL) | 0.55 | 0.75 (≈ 0.693 µg/mL) | 0.75 (≈ 0.693 µg/mL) | 550 | 550 | 0.75 (≈ 0.693 µg/mL) | fractional inhibitory concentration index (FICI) (Saccharomyces cerevisiae [1]): 1.42; fractional inhibitory concentration index (FICI) (Saccharomyces cerevisiae [2]): 1.58; fractional inhibitory concentration index (FICI) (Saccharomyces cerevisiae [3]): 0.97; fractional inhibitory concentration index (FICI) (Saccharomyces cerevisiae [6]): 0.89; fractional inhibitory concentration index (FICI) (Saccharomyces cerevisiae [9]): 1.85 |
| CC(=O)O[C@H]1C=C2[C@@H]3CC[C@H]([C@H](C)CCCC(C)C)[C@@]3(C)C[C@@H]3O[C@@]23[C@@]2(CO)CC[C@H](O)C[C@]12O | – | – | > 30 | – | – | – | – | – | – | – | IC50 (Saccharomyces cerevisiae [11]): > 104 µM; IC50 (Saccharomyces cerevisiae [12]): > 104 µM; fractional inhibitory concentration index (FICI) (Saccharomyces cerevisiae [13]): 1.26; fractional inhibitory concentration index (FICI) (Saccharomyces cerevisiae [14]): 1.6; IC50 (Saccharomyces cerevisiae [15]): 31 µM; IC50 (Saccharomyces cerevisiae [16]): < 4 µM; fractional inhibitory concentration index (FICI) (Saccharomyces cerevisiae [17]): 1.85; fractional inhibitory concentration index (FICI) (Saccharomyces cerevisiae [18]): 0.88; fractional inhibitory concentration index (FICI) (Saccharomyces cerevisiae [19]): 0.05; Activity (T47D): Non-toxic |
| OC(Cn1cncn1)(Cn1cncn1)c1ccc(F)cc1F [FLUCONAZOLE] | 15 | 25 (≈ 7.66 µg/mL) | 300 | 400 (≈ 123 µg/mL) | 35 | 50 (≈ 15.3 µg/mL) | > 400 | > 400000 | 3500 | 8 (≈ 2.45 µg/mL) | – |
| CC(=O)OC[C@]12CC[C@H](OC(C)=O)C[C@]1(O)[C@@H](OC(C)=O)C=C1[C@@H]3CC[C@H]([C@H](C)CCCC(C)C)[C@@]3(C)C[C@@H]3O[C@@]132 | – | – | – | – | – | – | – | – | – | – | Activity [20]: inactive |
| CC(C)[C@@H]1OC(=O)[C@@H](Cc2ccccc2)N(C)C(=O)[C@H](C(C)C)OC(=O)[C@@H](Cc2ccccc2)N(C)C(=O)[C@H](C(C)C)OC(=O)[C@@H](Cc2ccccc2)N(C)C1=O [BEAUVERICIN] | – | – | – | – | – | – | – | – | – | – | fractional inhibitory concentration index (FICI) (Saccharomyces cerevisiae [21]): 0.045; fractional inhibitory concentration index (FICI) (Saccharomyces cerevisiae [22]): 2; fractional inhibitory concentration index (FICI) (Saccharomyces cerevisiae [23]): 2; fractional inhibitory concentration index (FICI) (Saccharomyces cerevisiae [24]): 1.3; fractional inhibitory concentration index (FICI) (Saccharomyces cerevisiae [25]): 2.57 |
